Screening data as filed in PubChem BioAssay.
In the library only some 4.5% were active in any assay of this set; here they are far more common.
MrgX1 agonist – activates human MrgX1 receptor signaling. Q96LB2. MrgX1-HEK293 cells, Fluo-4 calcium fluorescence, agonist mode; hits give high values. B-score at 10 µM. 310,000 tested, 0.44% active;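 active means calcium response B-score plate-corrected fluorescence ratio at least 3 library SD, with starting fluorescence B-score inside 5 SD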
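Test system: HEK293 cells stably expressing human MrgX1 receptor; Input: fifteen thousand cells per well; Dosing: compound delivered in addition one of three; Schedule: overnight seeding, then 1 h dark dye loading; Technique: Fluo-4 NW calcium fluorescence; Measure: B-scored fluorescence response ratio; Controls: positive and negative controls per plate.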
MrgX1 allo act – allosterically activates human MrgX1 receptor signaling; 310,000 tested, 0.63% active; Q96LB2; B-score at 10 µM; MrgX1-HEK293, Fluo-4 calcium flux, FDSS; hits give high values;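 active means plate-corrected calcium response at least 3 library SD above typical, normal starting fluorescence, not activating the receptor alone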;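 further: compound read alongside a low EC10 to EC30 dose of BAM8-22 agonist; peak minus trough fluorescence over baseline measured at the second addition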
RGS4 act – RGS4 potentiation or activation | HEK293 M3R/inducible RGS4, carbachol calcium flux Fluo4; hits give low values | B-score at 10 µM | 310,000 tested, 0.92% active | AID 463111;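 active means B-score of the integrated calcium signal more than 4 SD below the library mean, with starting fluorescence not abnormally high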;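 further: negative B-score means reduced calcium response which marks RGS4 activation or potentiation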
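Test system: HEK293 cells with stable M3R and inducible RGS4; also added: carbachol at ECmax as muscarinic agonist stimulus; schedule: dye loading 30 min 37 °C, buffer rest 30 min RT; technique: kinetic calcium fluorescence imaging with Fluo4-AM dye, 2 µM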
RGS4 block – inhibitors of human RGS4; HEK293 M3R/RGS4 inducible, Fluo-4 calcium flux; hits give high values; triggered by carbachol at its EC20; B-score at 10 µM; 310,000 tested, 0.45% active;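 active means B-score, a plate-corrected calcium signal, over three deviations above library mean, with baseline fluorescence within five deviations of library mean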;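 further: RGS4 expression induced by doxycycline in cells with stable M3 receptor; B-score is computed from the integrated fluorescence ratio over baseline after carbachol; higher B-score means a larger calcium signal and so more RGS4 inhibition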
Target sequence (P49798 whole entry, looked up): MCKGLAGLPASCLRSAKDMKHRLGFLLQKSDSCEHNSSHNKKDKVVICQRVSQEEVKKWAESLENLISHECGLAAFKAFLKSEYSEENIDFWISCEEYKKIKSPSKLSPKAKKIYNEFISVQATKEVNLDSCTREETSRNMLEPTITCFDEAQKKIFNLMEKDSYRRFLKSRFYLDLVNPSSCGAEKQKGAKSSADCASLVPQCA
MrgX1 antagonist – blocks BAM8-22 activation of human MrgX1 receptor; Q96LB2; B-score at 10 µM; MRGX1-HEK293 calcium flux, Fluo-4, BAM8-22 antagonism; hits give low values; 310,000 tested, 1.3% active; AID 588676;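 active means calcium-response B-score plate-corrected more than 3 library SD below zero, starting fluorescence within 5 deviations, no agonist response on first addition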;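 further: peak minus trough fluorescence over baseline after final BAM8-22 challenge near maximal dose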
PHOSPHO1 block – blocks human PHOSPHO1 phosphatase activity. recombinant PHOSPHO1, absorbance phosphatase assay. AID 1565. inhibition, % at 13.3 µM. 290,000 tested, 1.1% active. Q8TCT1; in the data active means inhibition above about 60%
Target sequence (Q8TCT1 whole entry, looked up): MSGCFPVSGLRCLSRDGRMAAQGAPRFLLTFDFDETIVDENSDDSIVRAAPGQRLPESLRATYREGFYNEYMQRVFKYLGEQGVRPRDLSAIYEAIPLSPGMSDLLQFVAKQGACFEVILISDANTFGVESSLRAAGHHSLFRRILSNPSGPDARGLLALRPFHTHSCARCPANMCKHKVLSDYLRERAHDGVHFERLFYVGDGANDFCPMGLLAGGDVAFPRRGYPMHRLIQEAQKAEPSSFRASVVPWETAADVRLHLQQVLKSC
* hit, by the source's call; i = inactive; . = no result shown.

SMILES | MrgX1 agonist | MrgX1 allo act | RGS4 act | RGS4 block | MrgX1 antagonist | PHOSPHO1 block
C=C(C)CSc1nc2sc3c(c2c(=O)n1-c1ccc(C)cc1)CCN(C)C3 | . | . | -10* | i | . | 18
COC(=O)c1cc(Br)c(N)cc1OC | i | i | i | i | i | 61*
COCc1nnc(NC(C)=O)s1 | i | i | i | i | i | 40
O=C(CSc1nc2cc(S(=O)(=O)N3CCOCC3)ccc2o1)NC1CCCc2ccccc21 (stereo not drawn) | i | i | i | i | i | 76*
CC(C)CNC(=O)c1ccccc1NC(=O)CN(c1ccccc1)S(=O)(=O)N(C)C | i | i | i | i | i | 27
CC(C)NCC(O)c1ccc(NS(C)(=O)=O)cc1 (stereo not drawn) | i | i | i | i | i | 28
O=C(CN1C(=O)NC2(CCCC2)C1=O)NCCC1=CCCCC1 | i | i | -7.3* | i | i | 46
COC(=O)CN1C(=O)C(O)(CC(=O)c2ccc(C)cc2)c2cc(Br)ccc21 (stereo not drawn) | i | i | i | i | i | -26
COc1cccc(-c2nc(C(=O)NCC3CCCO3)cc3c2[nH]c2ccccc23)c1 (stereo not drawn) | i | i | -7.2* | i | i | 34
Cc1ccccc1-c1nc2sc3c(c2c(=O)n1N)CCCC3 | i | 18* | i | i | i | -7
COc1ccc(CN2C[C@H](Cc3ccccc3)[C@@H](CC(=O)Nc3ccccc3)C2=O)cc1 | i | i | i | i | i | 15
Cc1ccc(N(CCC#N)C(=O)COC(=O)c2ccccc2SCC(=O)N2CCCC2)cc1 | i | i | i | i | i | .
COc1ccc(CCNc2nc(-c3sc(C)nc3C)cs2)cc1OC | i | i | i | i | i | 80*
O=[N+]([O-])c1ccccc1/C=N/N1CCN(c2ccc(Cl)cc2)CC1 | i | i | i | i | i | 22
CC1(C)Oc2ccc3ccc(=O)oc3c2/C(=C/NC2CCCCC2)C1=O | i | i | -7* | i | i | -2
O=C(COC(=O)/C=C/c1ccc(S(=O)(=O)N2CCc3ccccc32)cc1)NC1CCS(=O)(=O)C1 (stereo not drawn) | i | i | i | i | i | 38
O=[N+]([O-])c1cc(-c2nnc(C34CC5CC(CC(C5)C3)C4)o2)cc([N+](=O)[O-])c1 | i | i | i | i | i | 7
Cc1ccc(-c2c3c([nH]c(=S)c2C#N)CCCC3)o1 | i | i | i | i | i | 84*
CCNC(=S)N/N=C/c1cccs1 | i | i | i | i | i | 26
COc1ccc(C(=O)NNC(=S)NC(=O)c2cc(-c3ccccc3)nc3ccccc23)cc1 | i | i | i | i | -6.8* | -74
COC1(OC)N=C(N)C2(C#N)C(c3ccc(F)cc3)C12C#N (stereo not drawn) | i | i | i | i | i | 6
CCCCCn1c(SCCN2CCOCC2)nc2c1c(=O)[nH]c(=O)n2C | i | i | i | i | i | 69*
CC1CCc2c(C(=O)NCc3ccccn3)csc2C1 (stereo not drawn) | i | i | i | i | i | -44
CC(NC(=O)C(=O)NCCC1=CCCCC1)c1ccccc1 (stereo not drawn) | i | i | i | i | i | -22
O=c1c2ccccc2[nH]c(=S)n1CCCN1CCN(c2ccccc2)CC1 | i | i | i | i | i | 6
SMILES | MrgX1 agonist | MrgX1 allo act | RGS4 act | RGS4 block | MrgX1 antagonist | PHOSPHO1 block
CN(CC(=O)NCc1ccc(F)cc1)CC(=O)Nc1ccc(Cl)c(C(F)(F)F)c1 | i | i | i | i | -5.6* | 27
COc1ccc(OC)c(NC(=O)c2[nH]c(C)c(C(C)=O)c2C)c1 | i | i | i | i | i | -10
CCOC1=C/C(=C/c2c(N)n3nc(CC(=O)N4CCCC4)sc3nc2=O)C=CC1=O | 31* | i | i | i | i | 12
O=C(NCc1cccnc1)c1ccc(Br)o1 | i | i | i | i | i | .
CCC1(CC)Cc2ccccc2C(C2=C(O)CC(C)(C)CC2=O)=N1 | i | i | i | i | -4.8* | 6
Cc1ccccc1-n1nc(C(=O)c2cccs2)cc(-c2nc3ccccc3[nH]2)c1=N | i | i | i | i | i | -21
Clc1cccc(-c2nc(NCc3cccnc3)c3ccccc3n2)c1 | i | i | i | i | i | 6
CC(C)=CCOc1c2ccoc2cc2oc(=O)ccc12 | i | i | i | i | -5.7* | 1
CSc1ccccc1-c1nc(-c2ccncc2)no1 | i | i | i | i | i | 27
CSc1nc(-c2ccccc2)nn1C(=O)c1ccccc1 | i | i | i | i | i | 37
N#Cc1c(SCc2cccc(Cl)c2)sc(C(=O)c2ccccc2)c1N | i | i | i | i | i | 62*
CN1/C(=C\C=C2/SC(=S)N(CC(=O)O)C2=O)C(C)(C)c2ccccc21 | i | i | i | i | i | -1
CCc1ccccc1S(=O)(=O)Cc1ccc(C(=O)N2CCN(c3ccccc3OC)CC2)o1 | i | i | -7.7* | i | i | 3
Sc1oc(-c2ccccc2)cc1C=Nc1ccccc1 | i | i | i | i | i | 91*
CN(C(=O)CSc1nnc(Cc2cccc3ccccc23)n1N)C1CCS(=O)(=O)C1 (stereo not drawn) | i | i | . | . | i | 88*
Cc1ccc(CSCCNC(=O)CN(c2cccc([N+](=O)[O-])c2)S(C)(=O)=O)cc1 | i | 9.9* | i | i | i | 29
CC(C)=C(NC(=O)c1ccccc1Br)C(=O)NCCc1nc2ccccc2[nH]1 | i | i | i | i | i | 32
OC(COc1ccc(C2C=CCC2)cc1)CN1CCCCC1 (stereo not drawn) | i | i | -7* | i | i | -47
Cc1nnc(N/N=C/c2ccc(Br)cc2)n1N | i | 18* | i | i | i | -2
CCOc1ccccc1NC(=O)C1CCN(c2ccc(S(=O)(=O)N3CCCC3)cc2)CC1 | i | i | i | i | i | 78*
CCN(CC)c1ccc(NC(=O)Nc2cccc(C(C)=O)c2)cc1 | i | i | i | i | i | 74*
